This is an account of results in ChEMBL document CHEMBL1124308, “Renin inhibitors. Dipeptide analogues of angiotensinogen utilizing a structurally modified phenylalanine residue to impart proteolytic stability” (J Med Chem, 1988).

Usually inhibition stands for the share of the control response that was lost under treatment. As usually defined, the IC50 is the point on the concentration scale where inhibition reaches its midpoint. Low values mean inhibition by little substance, high ones a need for much substance. The term half-life denotes how long it takes for the measured level to halve.

One data set deals with T1, Cathepsin D (Bos taurus) (UniProt P80209).
T1 sequence (whole entry): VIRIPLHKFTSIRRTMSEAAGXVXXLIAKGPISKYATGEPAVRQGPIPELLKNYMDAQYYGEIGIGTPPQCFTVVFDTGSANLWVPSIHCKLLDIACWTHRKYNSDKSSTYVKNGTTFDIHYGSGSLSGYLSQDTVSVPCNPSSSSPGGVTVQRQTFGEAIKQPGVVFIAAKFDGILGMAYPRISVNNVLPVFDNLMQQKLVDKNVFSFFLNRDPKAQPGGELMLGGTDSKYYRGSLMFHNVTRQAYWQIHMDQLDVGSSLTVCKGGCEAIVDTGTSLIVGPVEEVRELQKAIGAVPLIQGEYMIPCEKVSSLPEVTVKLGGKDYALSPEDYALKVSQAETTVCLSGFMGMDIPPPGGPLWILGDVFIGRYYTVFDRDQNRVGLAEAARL
In words: Inhibition of bovine cathepsin D at 1*10e-5. As to conditions: concentration not given here.

The target of a further data set is Pepsin A (Sus scrofa) (UniProt P00791). In words: Inhibition of porcine pepsin enzyme at 1*10e-5. The conditions noted are these: concentration not given here.
A short description of data set [1]: (§1) Ratio of IC50 value for human plasma renin(pH 7.4) and purified human renin(pH 6.0). It is filed as functional.
Data set [2] in a line: as §1.
The target in data set [3] is T2, Renin (Homo sapiens, UniProt P00797).
T2 sequence (P00797 whole entry): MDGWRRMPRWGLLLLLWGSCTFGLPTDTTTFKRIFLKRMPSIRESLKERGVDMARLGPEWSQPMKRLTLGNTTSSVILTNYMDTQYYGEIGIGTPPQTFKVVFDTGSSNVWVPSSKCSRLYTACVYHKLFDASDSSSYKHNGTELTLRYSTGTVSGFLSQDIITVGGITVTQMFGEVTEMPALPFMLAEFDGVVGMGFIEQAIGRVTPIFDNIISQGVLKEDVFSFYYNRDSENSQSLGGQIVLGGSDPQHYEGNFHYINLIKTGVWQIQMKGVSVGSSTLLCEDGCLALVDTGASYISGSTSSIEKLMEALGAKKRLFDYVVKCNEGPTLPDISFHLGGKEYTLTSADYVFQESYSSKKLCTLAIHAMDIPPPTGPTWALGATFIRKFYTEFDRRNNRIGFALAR
In words: Inhibition of human plasma renin (pH 7.4). It is filed as cell-free. In short, it runs like this:
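Plasma renin assay at pH 7.4, adapted from an earlier method: 0.10 M HEPES buffer in place of maleate, incubation lengthened to 2.5 h, and angiotensin I measured by radioimmunoassay on the whole incubation sample. IC50 reported in nM.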

The target in data set [4] is T2, Renin. As to the kind of experiment: Inhibition of purified human renin (pH 6.0).
The test system of the next data set is chymotrypsin. In words: The compound was tested […] for chymotrypsin susceptibility (degradation). Type of data set: ADME.

Pepsin A (Sus scrofa), sequence (P00791 60-385 limits assumed): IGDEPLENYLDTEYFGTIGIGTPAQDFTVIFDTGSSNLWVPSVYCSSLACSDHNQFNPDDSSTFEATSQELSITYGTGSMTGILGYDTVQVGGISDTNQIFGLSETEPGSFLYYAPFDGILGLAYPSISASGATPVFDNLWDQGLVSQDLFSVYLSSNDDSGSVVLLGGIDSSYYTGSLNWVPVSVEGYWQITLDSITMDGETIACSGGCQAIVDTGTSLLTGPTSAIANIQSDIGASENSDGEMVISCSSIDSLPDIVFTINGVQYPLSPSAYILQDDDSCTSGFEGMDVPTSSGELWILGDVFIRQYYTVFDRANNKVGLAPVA

For the compound `CC(C)C[C@H](O)[C@H](O)[C@H](CC1CCCCC1)NC(=O)[C@H](Cc1c[nH]cn1)NC(=O)[C@H](Cc1ccccc1)NC(=O)N(C)CCO`, the inhibition came out at 0% against Cathepsin D (Bos taurus) and 3% at Pepsin A (Sus scrofa). Moreover, the Ratio in data set [1] is 1.8.

`CC(C)C[C@H](O)[C@H](O)[C@H](CC1CCCCC1)NC(=O)[C@H](Cc1c[nH]cn1)NC(=O)[C@H](Cc1ccccc1)NC(=O)N1CCOCC1`: the Ratio in data set [2] is 2.5. Moreover, the inhibition on Cathepsin D (Bos taurus) and against Pepsin A (Sus scrofa) was 0% each time.

For `CC(C)C[C@H](O)[C@H](O)[C@H](CC1CCCCC1)NC(=O)[C@H](Cc1c[nH]cn1)NC(=O)[C@@H](Cc1ccccc1)NC(=O)N1CCOCC1`, the half-inhibitory concentration (IC50) against Renin [3] was determined as 140000 pM; on Renin [4], 14000 pM. Further, the inhibition against Cathepsin D (Bos taurus) turned out to be 1%; on Pepsin A (Sus scrofa) it was 2%. For the same compound, the Ratio in data set [1] stood at 10.

Regarding `CC(C)C[C@H](O)[C@H](O)[C@H](CC1CCCCC1)NC(=O)[C@H](Cc1c[nH]cn1)NC(=O)[C@@H](CC(=O)N1CCOCC1)Cc1ccccc1`, in data set [2], the Ratio came out at 4.5. In addition, the results for the half-inhibitory concentration (IC50) against Renin [3] and on Renin [4] were 1300 pM and 290 pM, respectively. Moreover, the inhibition at Cathepsin D (Bos taurus) and against Pepsin A (Sus scrofa) was 0% throughout. Besides, the half-life with chymotrypsin was found to be 227 min.

For `CC(C)C[C@H](O)[C@H](O)[C@H](CC1CCCCC1)NC(=O)[C@H](Cc1c[nH]cn1)NC(=O)[C@H](Cc1ccccc1)OC(=O)N1CCOCC1`, the 50% inhibitory concentration (IC50) against Renin [3] was determined as 3000 pM; on Renin [4], 820 pM. For the same compound, the inhibition against Cathepsin D (Bos taurus) and on Pepsin A (Sus scrofa) was 0% each time. Also, the Ratio in data set [1] stood at 3.7. Besides, the half-life with chymotrypsin came to 233 min.

As for `CC(C)C[C@H](O)[C@H](O)[C@H](CC1CCCCC1)NC(=O)[C@H](Cc1cnc[nH]1)NC(=O)[C@H](Cc1ccccc1)NC(=O)N(C)CCO`, the values for the IC50 at Renin [3] and against Renin [4] were 980 pM and 550 pM, respectively. This compound returned a half-life in the data set on chymotrypsin of 34.3 min.

For `CC(C)C[C@H](O)[C@H](O)[C@H](CC1CCCCC1)NC(=O)[C@H](Cc1c[nH]cn1)NC(=O)[C@H](Cc1ccccc1)NC(=O)N1CCC(O)CC1`, the 50% inhibitory concentration (IC50) at Renin [3] came to 680 pM; against Renin [4] it was 420 pM. In addition, the values for the inhibition against Cathepsin D (Bos taurus) and on Pepsin A (Sus scrofa) were 2% and 4%, respectively. For the same compound, in data set [1], the Ratio was determined as 1.6. This compound also displayed a half-life in the data set on chymotrypsin of 3.3 min.

Regarding `CC(C)C[C@H](O)[C@H](O)[C@H](CC1CCCCC1)NC(=O)[C@H](Cc1cnc[nH]1)NC(=O)[C@H](Cc1ccccc1)NC(=O)N1CCOCC1`, the figures for the concentration for half-maximal inhibition (IC50) at Renin [3] and on Renin [4] were 890 pM and 350 pM, respectively. Moreover, the half-life in the data set with chymotrypsin came to 2.2 min.

For `COc1ccc(C[C@H](NC(=O)N2CCOCC2)C(=O)N[C@@H](Cc2cnc[nH]2)C(=O)N[C@@H](CC2CCCCC2)[C@@H](O)[C@@H](O)CC(C)C)cc1`, the values for the 50% inhibitory concentration (IC50) on Renin [3] and on Renin [4] were 2400 pM and 760 pM, respectively. For the same compound, the half-life in the data set with chymotrypsin amounted to 727 min.

Regarding `COc1ccc(C[C@H](NC(=O)N2CCOCC2)C(=O)N[C@@H](Cc2c[nH]cn2)C(=O)N[C@@H](CC2CCCCC2)[C@@H](O)[C@@H](O)CC(C)C)cc1`, the inhibition is 3% against Cathepsin D (Bos taurus) and 4% at Pepsin A (Sus scrofa). The Ratio in data set [1] came to 3.2.

As to `CC(C)C[C@H](O)[C@H](O)[C@H](CC1CCCCC1)NC(=O)[C@H](Cc1c[nH]cn1)N(C)C(=O)[C@H](Cc1ccccc1)NC(=O)N1CCOCC1`, the IC50 against Renin [3] was determined as 2500 pM; against Renin [4], 940 pM. Further, the inhibition against Cathepsin D (Bos taurus) and against Pepsin A (Sus scrofa) was 0% throughout. Also, the Ratio in data set [1] was 2.7.

In turn, `CC(C)C[C@H](O)[C@H](O)[C@H](CC1CCCCC1)NC(=O)[C@H](Cc1c[nH]cn1)NC(=O)[C@H](Cc1ccccc1)NC(=O)N1CCNCC1` yielded an IC50 against Renin [3] of 4500 pM. The inhibition at Cathepsin D (Bos taurus) and against Pepsin A (Sus scrofa) was 0% in each case. Besides, the Ratio in data set [1] was determined as 6.9. Also, the half-life in the data set on chymotrypsin is 6.9 min.

On to `CC(C)C[C@H](O)[C@H](O)[C@H](CC1CCCCC1)NC(=O)[C@H](Cc1c[nH]cn1)NC(=O)/C(=C/c1ccccc1)CC(=O)N1CCOCC1`, for which the half-inhibitory concentration (IC50) against Renin [3] worked out at 2100 pM; against Renin [4] it was 790 pM. Also, the values for the inhibition on Cathepsin D (Bos taurus) and on Pepsin A (Sus scrofa) were 0% and 8%, respectively. Besides, in data set [1], the Ratio is 2.7. The compound further gave a half-life with chymotrypsin of 1260 min.

`CC(C)C[C@H](O)[C@H](O)[C@H](CC1CCCCC1)NC(=O)[C@H](Cc1c[nH]cn1)NC(=O)[C@H](Cc1ccccc1)NC(=O)N(C)C`: the 50% inhibitory concentration (IC50) against Renin [3] came to 3300 pM; against Renin [4] it was 500 pM. The inhibition stood at 3% at Cathepsin D (Bos taurus) and 11% on Pepsin A (Sus scrofa). In data set [1], the Ratio turned out to be 6.6. For the same compound, in the data set on chymotrypsin, the half-life is 17.5 min.

Consider `CC(C)C[C@H](O)[C@H](O)[C@H](CC1CCCCC1)NC(=O)[C@H](Cc1c[nH]cn1)NC(=O)[C@@H](NC(=O)N1CCOCC1)C(C)(C)c1ccccc1`, for which the inhibition against Cathepsin D (Bos taurus) and against Pepsin A (Sus scrofa) was 3% each time. The Ratio in data set [1] was determined as 25.

Consider `CC(C)C[C@H](O)[C@H](O)[C@H](CC1CCCCC1)NC(=O)[C@H](Cc1c[nH]cn1)NC(=O)[C@H](CCc1ccccc1)NC(=O)N1CCOCC1`, for which the concentration for half-maximal inhibition (IC50) at Renin [3] is 2000 pM; on Renin [4], 300 pM. For the same compound, the inhibition at Cathepsin D (Bos taurus) was found to be 0%; at Pepsin A (Sus scrofa), 6%. Besides, in data set [1], the Ratio was 6.7. In the data set with chymotrypsin, this compound gave a half-life of 9.6 min.

Take `CC(C)C[C@H](O)[C@H](O)[C@H](CC1CCCCC1)NC(=O)[C@H](Cc1cnc[nH]1)NC(=O)[C@@H](NC(=O)N1CCOCC1)C(C)(C)c1ccccc1`: the IC50 against Renin [3] came out at 65000 pM; against Renin [4] it was 2600 pM.

On to `CC(C)C[C@H](O)[C@H](O)[C@H](CC1CCCCC1)NC(=O)[C@H](Cc1c[nH]cn1)NC(=O)/C(=C/c1ccccc1)NC(=O)N1CCOCC1`, for which the values for the IC50 against Renin [3] and at Renin [4] were 5300 pM and 580 pM, respectively. Further, the inhibition on Cathepsin D (Bos taurus) and at Pepsin A (Sus scrofa) was 0% each time. The Ratio in data set [1] amounted to 9.1.
